# Measurements from different studies.
# Target: Mitogen-activated protein kinase kinase kinase 5 (MAP3K5, Homo sapiens, UniProt Q99683)
# Residues used in one study (Q99683 1-1374): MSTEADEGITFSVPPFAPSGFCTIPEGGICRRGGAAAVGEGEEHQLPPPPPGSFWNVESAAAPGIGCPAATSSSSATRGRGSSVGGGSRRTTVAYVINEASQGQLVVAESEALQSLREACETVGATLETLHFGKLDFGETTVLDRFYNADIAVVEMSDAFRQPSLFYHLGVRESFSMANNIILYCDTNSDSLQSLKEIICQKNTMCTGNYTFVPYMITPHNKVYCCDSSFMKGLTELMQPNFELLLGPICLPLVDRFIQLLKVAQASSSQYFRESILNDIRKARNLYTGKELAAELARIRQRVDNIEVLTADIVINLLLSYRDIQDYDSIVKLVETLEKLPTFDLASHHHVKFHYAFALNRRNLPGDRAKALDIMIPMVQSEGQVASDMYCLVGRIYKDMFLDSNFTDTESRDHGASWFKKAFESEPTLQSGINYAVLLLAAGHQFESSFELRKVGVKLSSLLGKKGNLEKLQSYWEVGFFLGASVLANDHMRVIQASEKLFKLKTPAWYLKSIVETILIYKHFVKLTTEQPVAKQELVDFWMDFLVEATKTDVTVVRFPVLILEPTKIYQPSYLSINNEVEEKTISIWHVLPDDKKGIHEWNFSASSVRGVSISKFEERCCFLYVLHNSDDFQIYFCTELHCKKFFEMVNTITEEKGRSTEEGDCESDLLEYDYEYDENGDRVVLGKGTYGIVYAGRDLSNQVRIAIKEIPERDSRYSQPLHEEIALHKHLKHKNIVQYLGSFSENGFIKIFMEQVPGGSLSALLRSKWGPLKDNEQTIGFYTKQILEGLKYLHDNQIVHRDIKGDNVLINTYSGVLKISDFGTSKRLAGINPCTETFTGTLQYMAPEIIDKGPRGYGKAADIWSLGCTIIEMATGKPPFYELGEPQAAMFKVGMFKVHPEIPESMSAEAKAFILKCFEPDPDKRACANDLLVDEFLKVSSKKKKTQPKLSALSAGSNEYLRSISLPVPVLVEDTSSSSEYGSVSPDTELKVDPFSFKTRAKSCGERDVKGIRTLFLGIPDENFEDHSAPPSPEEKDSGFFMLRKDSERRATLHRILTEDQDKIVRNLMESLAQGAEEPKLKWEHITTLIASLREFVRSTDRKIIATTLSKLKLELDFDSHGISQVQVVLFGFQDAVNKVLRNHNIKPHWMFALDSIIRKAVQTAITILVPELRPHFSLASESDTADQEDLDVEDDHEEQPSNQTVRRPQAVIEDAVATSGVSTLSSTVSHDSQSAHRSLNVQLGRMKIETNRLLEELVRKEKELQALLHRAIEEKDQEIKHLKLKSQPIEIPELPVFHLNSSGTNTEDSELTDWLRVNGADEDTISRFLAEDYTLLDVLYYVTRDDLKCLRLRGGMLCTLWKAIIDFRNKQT
Compound,observed,technique,tested at,remaining binding [%]
FC(F)(F)Oc1cccc(-c2cnc3ccc(-c4ccncc4)nn23)c1,cell-free assay,competition with immobilised ligand,5 µM,100
Cc1cnc(Nc2ccc(C(=O)N3CCC(N4CCCC4)CC3)cc2)nc1-c1cc2ccccc2s1,binding,competition with immobilised ligand,1 µM,100
c1cnn2ncc(-c3ccnc(N4CCC45COC5)n3)c2c1,binding,,1 µM,100
COc1ncc2cc3ccccc3nc2c1C#N,cell-free assay,competition with immobilised ligand,5 µM,96
O=C(c1ccc(Nc2nccc(-c3cc4ccccc4s3)n2)cc1)N1CCC(N2CCCC2)CC1,binding,competition with immobilised ligand,1 µM,100
N[C@H]1CCN(c2nccc(-c3cnn4ncccc34)n2)C1,binding,,1 µM,99
c1cncc(-c2cccc(Nc3nccc(NC4CCCCC4)n3)c2)c1,binding,competition with immobilised ligand,10 µM,100
O=C(NCCCN1CCOCC1)c1ccc(Nc2ncc(Cl)c(-c3ccc(Cl)s3)n2)cc1,binding,competition with immobilised ligand,1 µM,100
C=CC(=O)N1CCC(C(=O)NCC(=O)N2CCN(c3nc(-c4cnc(N)nc4C(F)F)nc(N4CCOCC4)n3)CC2)CC1,binding,competition with immobilised ligand,1 µM,100
C[C@H](c1ccnc(Nc2nc3ccc(-c4cc(N(C)C)ncn4)cc3[nH]2)c1)N1CCN(C(=O)CC(F)(F)F)CC1,cell-free assay,competition with immobilised ligand,0.1 µM,100
C[C@H]1CCN(c2nccc(-c3cnn4ncccc34)n2)C1,binding,,1 µM,100
CCCOc1ccc([C@@H]2[C@@H](C(=O)O)[C@H](c3ccc4c(c3)OCO4)CN2CC(=O)Nc2c(CC)cccc2CC)cc1,cell-free assay,competition with immobilised ligand,1 µM,97
CN(C)c1nccc(-c2cnn3ncccc23)n1,binding,,1 µM,87
COc1cc(-c2cn(C3CCc4ccccc4N(CC(F)(F)F)C3=O)nn2)ccc1-n1ccc(C)n1 (stereo not drawn),cell-free assay,competition with immobilised ligand,1 µM,100
Cc1cnn2ncc(-c3ccnc(N(C)C)n3)c2c1,binding,,1 µM,100
CNC(=O)Nc1ccc2c(c1)CC[C@@]21OC(=O)N(CC(=O)N(Cc2ccc(F)cc2)[C@@H](C)C(F)(F)F)C1=O,cell-free assay,competition with immobilised ligand,1 µM,94
COc1cnc(Nc2cccc(S(N)(=O)=O)c2)nc1N1CCN(c2ccccc2)CC1,binding,competition with immobilised ligand,1 µM,100
Cc1cc(C)c(-n2ccn3nc(-c4cccnc4)cc23)cc1NC(=O)c1cc(C#N)cc(S(F)(F)(F)(F)F)c1,cell-free assay,competition with immobilised ligand,0.1 µM,100
O=C(NCC1CCOCC1)c1n[nH]cc1NC(=O)c1c(F)cccc1F,binding,competition with immobilised ligand,1 µM,87
CC1CCCN1c1nccc(-c2cnn3ncccc23)n1 (stereo not drawn),binding,,1 µM,79
COCCOc1nc(-c2ccc(Cl)nc2)nc2c1CN(C(=O)c1ncn3ccccc13)CC2,cell-free assay,competition with immobilised ligand,0.1 µM,84
